Measurements from the EternaBench riboswitch data.

Test system: MS2 coat protein
Assay: apparent Kd, MS2 coat protein; higher = weaker binding; RNA-MaP array; FMN 200 µM where present
Procedure, shortened: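 In 100 mM Tris-HCl pH 7.5, 80 mM KCl, 4 mM MgCl2, BSA, DTT, yeast tRNA and Tween-20, SNAP-549-labelled MS2 coat protein was titrated from 0.7 or 1.5 nM, doubling to 3 µM, over designs transcribed by stalled E. coli RNA polymerase on Illumina sequencing-chip clusters. This was done first without ligand, then with ligand held constant. After green signal was normalised to red-channel RNA signal and control-cluster median Fmax, the apparent Kd was taken as the median of filtered per-cluster binding-curve fits.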

[1] = designed as: OFF switch for flavin mononucleotide, no ligand
[2] = ligand present: flavin mononucleotide, designed as: OFF switch for flavin mononucleotide
[3] = designed as: ON switch for flavin mononucleotide, no ligand
[4] = ligand present: flavin mononucleotide, designed as: ON switch for flavin mononucleotide

Sequence	apparent Kd [1]	apparent Kd [2]	apparent Kd [3]	apparent Kd [4]
AUCAGCUUGACAGGAUAUGCAUGUCAGCGAAAGCUGACAAUCUUAAUAACAUGAGGAUCACCCAUGUAGAAGGGUCGAGCUGAU	17.1 nM	20.3 nM	–	–
AUCAUACAUGAGGAUCACCCAUGUUCCGGCAGGUCAGGAUAUAAAUCGAAUGAGUUCUAGUUAGAAGGGACAUCUA	–	–	49.3 nM	39.2 nM
AUCAUGUAAGGAUAUGACUACAUAAAAAAAAAAAAAUGUAGUCAGAAGGUACAUGAGGAUCACCCAUGUACAAA	22.2 nM	23.7 nM	–	–
AUCAUGUUAGGAUAUACAAGAAAAGAAAAGAAAGAAAAGAAGUAGAAGGAACAUGAGGAUCACCCAUGUAAGAA	27.3 nM	45.4 nM	–	–
AUCCGACAUGUAGGAUAUGCGUGGCGAAGCUAUGCAGAAGGACAUGAGGAUCACCCAUGUUUUACCGUCUGCGUACAGACGGUG	286 nM	240 nM	–	–
AUCGGGUCAGGAUAUUGUUAGUUUAGUUGUUUGUAUUAGUUCGAGAAGGGACAUGAGGAUCACCCAUGUGGUAA	58.4 nM	73.2 nM	–	–
AUCGUGAGAGGAUAUACAUGAGGAUCACCCAUGUUUCGAACACCAUGCGGUCAUUUGCGUAGAAGGCUCGUGCG	29.1 nM	87.1 nM	–	–
AUCUAAGAAUUAAUUGUGACAGUGAGAAGGCUAUAGUUUGUGACCGACAUGAGGAUCACCCAUGUAGAGGAUAUCACUAGCUAC	39.9 nM	253 nM	–	–
AUGAAAGUAACGCAGGAUAUCCAGGAUACAACAUGAGGAUCACCCAUGUACAUACGAACGUAUAAGGAGAAGGGUGGAUGAUCUUC	–	–	173 nM	342 nM
AUGAAGUCAGGAUAUCGUUAAUUUAGUUGUUUGUAUUAGUUCGAGAAGGGACAUGAGGAUCACCCAUGUAAGUA	31.7 nM	38.5 nM	–	–
AUGAGAAAAGCAGGAUAUCUAUUGGCUCAGAAACAUGAGGAUCACCCAUGUAGAGAAGGGCUAAGACCGACUCUUCGGAGUUGA	5.68 nM	6.51 nM	–	–
AUGCCAGAAGGAUAUACAUGAGGAUCACCCAUGUCAUGUUUGAUUCGCCCGCAGGGCUGUAGAAGGUCUGGCAU	65.2 nM	543 nM	–	–
AUGCCCUGAGGAUAUCUCAUCCCGCACAUGAGGAUCACCCAUGUUCUCCUCCGGGCUCCGAGAGAAGGCAGGCCCA	55.6 nM	87.2 nM	–	–
AUGCGUCGAGAGGAUAUUUGCGAGGUGACCAGCAAAGAAGGUUCGACAUGAGGAUCACCCAUGUCCAGCAUUUG	34.2 nM	72.8 nM	–	–
AUGCUAUACGAAGGAUAUGGUUACAUGAGGAUCACCCAUGUAAUUUUUGUGAUCUUGUUUAAGUUCCAGAAGGUCGUAUAGCUA	42.2 nM	156 nM	–	–
AUGCUAUUAGGAUAUACAUGAGGAUCACCCAUGUCGCUCGAUCGACGGCUAAGACUAUGUAGAAGGGAUUACGU	95.7 nM	94.4 nM	–	–
AUGCUUAUCGAAGGAUAUGGUUACAUGAGGAUCACCCAUGUUAUGAUUGGUUACUUGUUUAGUUUCCAGAAGGUCGAUUAGUUA	58.8 nM	225 nM	–	–
AUGCUUCACACAGGAUAUUACAUGAGGAUCACCCAUGUUGGGCGGUAGCUCGAAAGAGCUACCGGUAAGAAGGGUGUGAAGCAU	30.4 nM	59.2 nM	–	–
AUGCUUUAUGUAGGAUAUACAUACGGUACGUAUGUAGAAGGACAUGAGGAUCACCCAUGUAAAUUAUUAUUAAAUAUCAUACAU	8.56 nM	12.3 nM	–	–
AUGGAACAUGAGGAUCACCCAUGUGAGGAUAUGUGAGAAGGAUUUGAGAUGGAGAGGGACAGAAGGCACUAGGA	54.4 nM	37.9 nM	–	–
AUGGAUGUCACAGGAUAUGCUAUGGAUACCAUAGCAGAAGGGUGAUCCAUCCUAUGUAAAUACAUGAGGAUCACCCAUGUAUCC	–	–	112 nM	73.6 nM
AUGGCUAAUGAGAAGGUGUAUAUAAAUUAUAUACAAGGAUAUCGGUCAAGCAUGAAAACAUGAGGAUCACCCAUGUAAAGCCAU	–	–	9.37 nM	7.57 nM
AUGGGACAUGAGGAUCACCCAUGUCCGGUAUAUCGAGGAUAUGGGAUGCUCUUAAUGUAACCAGAAGGCGAUAAAA	–	–	16.6 nM	18.9 nM
AUGGUUGUCGAGGAUAUGCACCGGCUCGCUGACGCAGAAGGCGACACAUGAGGAUCACCCAUGUCGGUUCGCGU	22.4 nM	51.4 nM	–	–
AUGUACCGGUGAGGAUAUUUUUAAUAGAGCUUUAUGAUAUACAUGAGGAUCACCCAUGUUACGUUAAAGAAGGCAUCGGAUUAA	21 nM	15.9 nM	–	–
AUGUAGGAAGGAUAUAUAUGGAGCAUGCGUCUCUGAACAUUACAUGAGGAUCACCCAUGUAGAAGGUCCGCGGA	24.1 nM	33.1 nM	–	–
AUGUUAGGGAGAGGAUAUUGACAUGAGGAUCACCCAUGUAUUUGGGAGUGUUUACUGAAUUCUUACGAGAAGGCUUACGAAAUU	396 nM	242 nM	–	–
AUGUUGUCAGGAUAUCGUUAAUUUAGUUGUUUGUAUUAGUUCGAGAAGGGACAUGAGGAUCACCCAUGUUUGUA	32 nM	44 nM	–	–

Sequence	apparent Kd [1]	apparent Kd [2]	apparent Kd [3]	apparent Kd [4]
AUUAAUUAAUUAAUACAUGAGGAUCACCCAUGUAAUAAGAUCUAGGAUAUCAGCUCGUUUAGAGCUGAGAAGGAGAUCACAUGU	–	–	42.6 nM	37.2 nM
AUUACAAUUGUAUACAUGAGGAUCACCCAUGUCAAAAGUCAUGAGGAUAUGGUAUUGUAGUUAUUCCAGAAGGCAUAAAGCUAA	–	–	29.2 nM	16.4 nM
AUUAGCUGAGGAUAUGCAGCUUUGUUCGUCGAGUGAAAAGAACAUGAGGAUCACCCAUGUAGAAGGCAGUUGAC	17.4 nM	18.1 nM	–	–
AUUAUACAUGAGGAUCACCCAUGUAAUUAAUUAAUUAAGAUCAAGGAUAUCAGCUCGAUUAGAGCUGAGAAGGUGAUCACAUGU	–	–	402 nM	292 nM
AUUAUAUAGACAGGAUAUUGAUUAUUAUUUUAACAUGAGGAUCACCCAUGUAGCCUUAUGUAUAACAAGAAGGGUCAUUUAUUA	151 nM	190 nM	–	–
AUUAUAUAGUAAGGAUAUUGAUUAUUAUUUUAACAUGAGGAUCACCCAUGUAGCCUUAUGUAUAACAAGAAGGUACAUUUAUUA	56.2 nM	58.4 nM	–	–
AUUAUGACCGAGUUAUACCUCUAAACAUGAGGAUCACCCAUGUAGGAUAUCAGCACGAUAAGUGCUGAGAAGGACAUCUCGGUC	17.2 nM	27 nM	–	–
AUUAUUGACGAAGGAUAUGGAUACAUGAGGAUCACCCAUGUAUAAUUUGUGAUCAUAUAUAUGAUCCAGAAGGUCGUUGUUUAU	41 nM	63.8 nM	–	–
AUUAUUUAGUAGAAGGACGACUAUUAAUAUUUCGUAGGAUAUACUAUUUACAUGAGGAUCACCCAUGUUUAAAUGGAACAAUGU	11.2 nM	14 nM	–	–
AUUCAACAUGAGGAUCACCCAUGUGAGGAUAUCGUAUACUACUGUUGCAAUACUUAGACGAGAAGGCACACCGU	18.9 nM	25.1 nM	–	–
AUUCCUAGUGUUAGGAUAUGCGACGGGUGACCGUUGCAGAAGGAACAUGAGGAUCACCCAUGUUUAAUAAAAUC	15.6 nM	80.7 nM	–	–
AUUGUUAAGGUAGGAUAUAGUAAAAUGAUUUAAUUAGAAGGAUCUCACAUGAGGAUCACCCAUGUAAGAGGAUUACCCAUGUAU	14.5 nM	13.2 nM	–	–
AUUUAAUUUAAUAAGAUCACAUGAGGAUCACCCAUGUAUAUAUAGGAUAUCAGCUCGAAUAGAGCUGAGAAGGAUAUAUACAUG	47.4 nM	41 nM	–	–
AUUUAAUUUAAUAAGAUCACAUGAGGAUCACCCAUGUAUAUAUAGGAUAUCAGCUCGUGUAGAGCUGAGAAGGAUAUAUACUAU	316 nM	204 nM	–	–
AUUUCGUUAGCAGGAUAUGGACAGGCCUGUCCGUAUUGAGUCAGUAACAUGAGGAUCACCCAUGUCCAGAAGGGCUCGAAGUAG	8.06 nM	13.9 nM	–	–
AUUUGACACGUAGGAUAUCGCUUAAAUUUAACACGAGAAGGACGAACAUGAGGAUCACCCAUGUAUCAUGGUGUAGAUAAUUUG	54.5 nM	216 nM	–	–
AUUUUAAUAUAGGAUAUCGAAAUUAUUAUUUAACGAGAAGGAUGAACAUGAGGAUCACCCAUGUGGUAUCAUGG	223 nM	204 nM	–	–
AUUUUGUCAGGAUAUGACUAGUAGCACGAAAGUGCUACUACUUAGAAGGGACAUGAGGAUCACCCAUGUAUUCC	15.2 nM	16.1 nM	–	–
AUUUUGUCAGGAUAUGAGUAGUAGGACGAAAGUGUUAUUAUUUAGAAGGGACAUGAGGAUCACCCAUGUUUCUC	12.3 nM	15.8 nM	–	–
AUUUUGUGAGGAUAUUAGUUGUAGAAAAUUGUUAGUAUAGCUGAGAAGGCACAUGAGGAUCACCCAUGUACAUC	18 nM	57.9 nM	–	–
CAAAAUUGUGCAGGAUAUGCAGUUUGAUGGGCCUGUGGGAGAACAUGAGGAUCACCCAUGUGCUUGCAGAAGGGCACAAGCGAA	103 nM	419 nM	–	–
CAAACCAGAGGAUAUGCGCAUAGAUCAGACUUUGUUUCUGAACAUGAGGAUCACCCAUGUAGAAGGCUGUAAAC	25.5 nM	24.4 nM	–	–
CAACGUACCAGAGGAUAUGAUUGUGGGUAAAGAGCGCUCAGGUGGCUACAUGAGGAUCACCCAUGUCAGAAGGCUGGAGUUCAA	114 nM	59.6 nM	–	–
CAACUGCAUGUGAGGAUAUGCACCGGCCAAGCCGGGCAGAAGGCACAUGAGGAUCACCCAUGUCAUCCUAUUGC	12.6 nM	27.8 nM	–	–
CAAGGCUUCACAGGAUAUAUUGAUGACAUGAGGAUCACCCAUGUACCGGCAGUAGAAGGGUGAACGCUCGUGGCCACGUGCGUG	–	–	130 nM	35.6 nM
CAAUUCCGAGGAUAUACAUGAGGAUCACCCAUGUCGGGCCUCAGCGUUUAGCGCGUAAGUAGAAGGUGGGUUUC	30.4 nM	41.1 nM	–	–
CACAAUCUAUCUGAGGAUAUCAUGAAAAAAACAUGAGGAUCACCCAUGUGCAGGAAAACUGCAUAUGAGAAGGCAGAUAGAUUGU	–	–	770 nM	28.4 nM
